The values below come from ChEMBL document CHEMBL1125314, “Synthesis and evaluation of 2-pyridinone derivatives as HIV-1 specific reverse transcriptase inhibitors. 1. Phthalimidoalkyl and -alkylamino analogues” (J Med Chem, 1992).

Where only a bound is given, the exact number is not on record here.

For data set [1], the target named is Human immunodeficiency virus type 1 reverse transcriptase (Human immunodeficiency virus 1, UniProt Q72547). The experiment in a line: Inhibition of HIV-1 reverse transcriptase.
The nature of data set [2]: The compound was tested for hydrolysis rate at pH 7. The class given is ADME. The conditions noted are these: buffer. The procedure, abridged: (§1)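 Aqueous hydrolysis of the (aminomethyl)phthalimides followed at pH 7, 8.2 (the pH used for the RT enzyme measurements) and 9.0. Results are expressed as the observed rate constant k_obs in units of 10⁻³ min⁻¹.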
Data set [3] can be described thus: The compound was tested for hydrolysis rate at pH 8.2. The format is ADME. As to conditions: buffer. In a few lines:
as §1

Data set [4] in a line: The compound was tested for hydrolysis rate at pH 9. The conditions noted are these: buffer. The class given is ADME. The procedure, abridged:
as §1

A word on the IC50: it is the point on the concentration scale where inhibition reaches its midpoint.

In the case of `CCCCc1cc(NCN2C(=O)c3ccccc3C2=O)c(O)nc1C`, the IC50 in data set [1] is 0.128 µM.
On the same count and under the same terms, as for `CCC1=C(C)NC(OC)C(C(=O)CN2C(=O)c3ccccc3C2=O)=C1` (stereo not given), the figure is over 300 µM; as for `Cc1cc(NCN2C(=O)c3ccccc3C2=O)c(O)nc1C`, 0.218 µM.
On the same count and under the same terms, with `CCc1cc(CN2C(=O)c3ccccc3C2=O)c(=O)[nH]c1C` the figure was 26.5 µM; with `CCC1=C(C)NC(OC)C(CN2C(=O)c3ccccc3C2=O)=C1` (stereo not given), 16 µM.
`CCc1cc(NCCN2C(=O)c3ccccc3C2=O)c(=O)[nH]c1C` came in with an IC50 in data set [1] of 45 µM.
The compound `CCc1cc(C(O)CN2C(=O)c3ccccc3C2=O)c(O)nc1C` (stereo not given) returned an IC50 in data set [1] of over 300 µM.
Regarding `CCc1cc(NCN2C(=O)c3ccccc3C2=O)c(O)nc1C`, the k obs in data set [2] came out at 0.00624 min⁻¹; in data set [3] it was 0.0101 min⁻¹; in data set [4], 0.0243 min⁻¹.
In the case of `O=C1c2ccccc2C(=O)N1CNc1cccnc1O`, the k obs in data set [2] amounted to 0.00085 min⁻¹; in data set [3], 0.0039 min⁻¹; in data set [4], 0.02417 min⁻¹. Further, 1.66 µM corresponded to half-maximal inhibition in data set [1] (IC50).
On to `CCc1cc(C(=O)CN2C(=O)c3ccccc3C2=O)c(=O)[nH]c1C`, for which the IC50 in data set [1] is over 300 µM.
On the same count and under the same terms, as for `CCc1cc(CCCN2C(=O)c3ccccc3C2=O)c(O)nc1C`, the figure is 210 µM.
On to `CCC1=C(C)NC(OC)C(CCN2C(=O)c3ccccc3C2=O)=C1` (stereo not given), for which, in data set [1], the concentration for half-maximal inhibition (IC50) is 6.2 µM.
For `O=C1c2ccccc2C(=O)N1CCc1cccnc1O`, the IC50 in data set [1] is over 300 µM.
On the same count and under the same terms, with `CCc1cc(/C=C/N2C(=O)c3ccccc3C2=O)c(=O)[nH]c1C` the figure was 54 µM.
Regarding `CCc1nc(O)c(NCN2C(=O)c3ccccc3C2=O)cc1C`, the k obs in data set [2] was 0.00722 min⁻¹; in data set [3] it was 0.01001 min⁻¹; in data set [4] it was 0.03627 min⁻¹. This compound also displayed a concentration for half-maximal inhibition (IC50) in data set [1] of 0.887 µM.
`CCc1cc(NCCCN2C(=O)c3ccccc3C2=O)c(=O)[nH]c1C` yielded a half-inhibitory concentration (IC50) in data set [1] of 190 µM.
As to `Cc1ccc(NCN2C(=O)c3ccccc3C2=O)c(=O)[nH]1`, the k obs in data set [2] amounted to 0.00424 min⁻¹; in data set [3], 0.0073 min⁻¹; in data set [4], 0.027 min⁻¹. In addition, the IC50 in data set [1] came to 8.1 µM.
For `O=C1c2ccccc2C(=O)N1CNc1cc2c(nc1O)CCCC2`, the k obs worked out at 0.00777 min⁻¹ in data set [2], 0.013 min⁻¹ in data set [3] and 0.03678 min⁻¹ in data set [4]. It took 3.7 µM to reach half-maximal inhibition in data set [1] (IC50).
For the compound `CCC1=C(C)NC(OC)C(CCCN2C(=O)c3ccccc3C2=O)=C1` (stereo not given), the concentration for half-maximal inhibition (IC50) in data set [1] was over 300 µM.
In the case of `CCC1=C(C)NC(OC)C(C(O)CN2C(=O)c3ccccc3C2=O)=C1` (stereo not given), the IC50 in data set [1] was over 300 µM.
Same read-out and setting: as for `CCCc1cc(NCN2C(=O)c3ccccc3C2=O)c(=O)[nH]c1C`, the figure is 0.058 µM.
